Rows were chosen to be rich in hits. Some 0.51% of all compounds tested hit in one or more screens of this group.
CatB mix inh = inhibitors of human cathepsin B in compound mixtures; P07858; Purified cathepsin B, AMC dipeptide fluorescence; inhibition, %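 (ten-compound pools at 5 µM per compound and 50 µM total)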; actives 0.06% (n = 62,000); in the data active = inhibition above about 22%, passing the limit was not always enough
E coli RNAP = inhibitors of Escherichia coli RNA polymerase; E. coli RNA polymerase, fluorescence transcription assay; inhibition, %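 (tested at 10 µM)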; P0A8V2; actives 0.2% (n = 62,000); in the data active = inhibition above about 20%
CatS inh = human cathepsin S inhibition | P25774 | AID 501 | actives 0.06% (n = 62,000) | inhibition, %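 (tested at 5 µM per compound within 10-compound mixtures)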 | recombinant cathepsin S, AMC dipeptide fluorescence, pooled mixtures; in the data active = inhibition above about 32%, passing the limit was not always enough
CatL block = inhibitors of human cathepsin L; P07711; purified cathepsin L, fluorogenic substrate, fluorescence; inhibition, %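 (tested at 10 µM)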; actives 0.17% (n = 58,000); AID 460; in the data active = inhibition above about 45%
AP ELISA ortho = alternative pathway complement inhibition, orthogonal assay. AID 1235. actives 0.08% (n = 62,000). inhibition, % at 5 µM. Human serum alternative complement pathway, LPS-coated ELISA, C3 deposition; tested in compound mixtures;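 active = inhibition above 30% in each of the two pooled mixtures holding the compound, so the lower value exceeds 30%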
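Medium: diluted human serum in Mg2+-EGTA GVB++. Assay system: human serum complement alternative pathway, C3 deposition onto LPS. Also added: Plate-bound LPS. Technique: Anti-C3 ELISA, OD 450 nm. Measure: percent inhibition. Incubation: 1 h at 37 °C. Dosing: 5 µM each compound, pools of ten, 50 µM per pool.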
CatB block = blocks human cathepsin B protease activity | inhibition, %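 (tested at 10 µM)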 | purified cathepsin B, fluorogenic substrate, fluorescence | AID 453 | actives 0.1% (n = 63,000) | P07858; in the data active = inhibition above about 21%
Large screens that a line does not name were inactive.

Nc1nonc1C(=O)NCCNCc1cc(Br)ccc1OCc1ccccc1F	none
Cc1c(CCC#N)c(N2CCN(C3CCCCC3)CC2)n2c(nc3ccccc32)c1C#N	none
CN1C(=O)c2ccc(C(=O)NC3CCCCC3)cc2C1=O	AP ELISA ortho 41
COC(=O)c1ccccc1NC(=O)Cn1c(-c2nonc2N)nc2ccccc21	CatB mix inh 82, CatL block 66, CatB block 70 (no result: CatS inh)
CN(C(=O)c1ccncc1)C1CC(C)(C)N(O)C(C)(C)C1	E coli RNAP 21
Nc1nonc1C(=O)NCCNCc1ccccc1OCc1ccccc1F	CatB block 23 (no result: E coli RNAP)
COc1ccccc1N1CCN(S(=O)(=O)c2ccc(Cl)s2)CC1	none
CCSc1nc2ccccc2n1CC(=O)N1CCCCC1	CatL block 56
CC(C)NC(=O)Cn1c(SCC(=O)N2CCCCCC2)nc2ccccc21	none
CCS(=O)(=O)NCCc1cc2c(OC)ccc(OC)c2[nH]c1=O	none
CCOC(=O)N1CCN(c2c(N3CCN(c4ccccn4)CC3)c(=O)c2=O)CC1	CatL block 86
CCC(C)c1ccc(O)c(N)c1 (stereo not given)	E coli RNAP 28
CCn1c(SCc2c(F)cccc2Cl)nnc1-c1ccco1	none
Cc1ccc(/C=N/c2sc3c(c2C#N)CCC3)s1	CatL block 105
Nc1nonc1-c1nc2ccccc2n1CC(=O)N1CCCCC1	CatB mix inh 86, CatL block 66, CatB block 81
COc1ccc(N2CCN(CCCNS(=O)(=O)c3c(C)noc3/C=C/N(C)C)CC2)cc1	CatL block 75

Screens as filed in PubChem BioAssay.
